Assay results reported in ChEMBL document CHEMBL1687901 (J Med Chem, 2011).
Converted amounts (≈) assume the structure as drawn.

Key:
Format in all cases: functional
Streptococcus pneumoniae [1] = test: Antibacterial activity against tetracycline-resistant Streptococcus pneumoniae isolate 160 harboring tet(M) gene by CLSI M07-A8 method
Procedure, shortened: (§1)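 MICs were determined by CLSI broth microdilution in freshly prepared cation-adjusted Mueller Hinton broth, kept at 4 °C before use. Defibrinated horse blood was added as appropriate. Runs met QC ranges for comparator antibiotics with ATCC quality control strains.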

Staphylococcus aureus [2] = test: Antibacterial activity against wild type Staphylococcus aureus Smith ATCC 13709 by CLSI M07-A8 method
Escherichia coli [3] = test: Antibacterial activity against Escherichia coli ATCC 25922 by CLSI M07-A8 method
Staphylococcus aureus [4] = test: Antibacterial activity against tetracycline-resistant Staphylococcus aureus isolate 161 harboring tet(M) gene by CLSI M07-A8 method; procedure, shortened: as §1
Klebsiella pneumoniae = test: Antibacterial activity against Klebsiella pneumoniae ATCC 13883 by CLSI M07-A8 method
Escherichia coli [5] = test: Antibacterial activity against tetracycline-resistant Escherichia coli isolate 155 harboring tet(A) gene by CLSI M07-A8 method
Procedure, shortened: as §1, with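 “appropriate. The highest concentration tested was 32 μg/mL.” for “appropriate.”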

Staphylococcus aureus [6] = test: Antibacterial activity against tetracycline-resistant Staphylococcus aureus isolate 158 harboring tet(K) gene by CLSI M07-A8 method; procedure, shortened: as §1
Streptococcus pneumoniae [7] = test: Antibacterial activity against Streptococcus pneumoniae ATCC 49619 by CLSI M07-A8 method
Escherichia coli [8] = test: Inhibition of protein synthesis in Escherichia coli S30 extract by coupled transcription/translation assay
Procedure, shortened: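 Coupled transcription/translation used an E. coli S30 extract with a firefly luciferase reporter. Compounds were diluted in water and tested as a three-point titration in duplicate. Reactions ran 1 h at 37 °C and were stopped on ice for 5 min, then luciferase substrate was added and luminescence read. Percent inhibition was calculated against uninhibited controls averaged per plate, and IC50 derived.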

| Structure (SMILES) | MIC (Streptococcus pneumoniae [1]) [µg/mL] | MIC (Staphylococcus aureus [2]) [µg/mL] | MIC (Escherichia coli [3]) [µg/mL] | MIC (Staphylococcus aureus [4]) [µg/mL] | MIC (Klebsiella pneumoniae) [µg/mL] | MIC (Escherichia coli [5]) [µg/mL] | MIC (Staphylococcus aureus [6]) [µg/mL] | MIC (Streptococcus pneumoniae [7]) [µg/mL] | IC50 (Escherichia coli [8]) [µg/mL] |
| --- | --- | --- | --- | --- | --- | --- | --- | --- | --- |
| CN(C)[C@@H]1C(O)=C(C(N)=O)C(=O)[C@@]2(O)C(O)=C3C(=O)c4c(O)cnc(Cl)c4C[C@H]3C[C@@H]12.Cl | 32 | 1 | 2 | 32 | 4 | > 32 | 32 | 1 | – |
| CN(C)[C@@H]1C(O)=C(C(N)=O)C(=O)[C@@]2(O)C(O)=C3C(=O)c4c(O)cnc(F)c4C[C@H]3C[C@@H]12.Cl | 8 | 0.063 | 0.25 | 8 | 0.5 | > 32 | 8 | 0.016 | – |
| CN(C)CCNc1nc(Cl)c2c(c1O)C(=O)C1=C(O)[C@]3(O)C(=O)C(C(N)=O)=C(O)[C@@H](N(C)C)[C@@H]3C[C@@H]1C2.Cl | 2 | 2 | 4 | 4 | 8 | 32 | 1 | 0.5 | – |
| CN(C)[C@@H]1C(O)=C(C(N)=O)C(=O)[C@@]2(O)C(O)=C3C(=O)c4c(O)c(NCC(C)(C)CN5CCCC5)nc(Cl)c4C[C@H]3C[C@@H]12.Cl | 0.25 | 0.5 | 2 | 2 | 4 | 8 | 0.125 | 0.031 | – |
| CN(C)CC(C)(C)CNc1nc(F)c2c(c1O)C(=O)C1=C(O)[C@]3(O)C(=O)C(C(N)=O)=C(O)[C@@H](N(C)C)[C@@H]3C[C@@H]1C2.Cl | 1 | 1 | 1 | 2 | 2 | 8 | 0.5 | 0.5 | – |
| CCCc1nc(Cl)c2c(c1O)C(=O)C1=C(O)[C@]3(O)C(=O)C(C(N)=O)=C(O)[C@@H](N(C)C)[C@@H]3C[C@@H]1C2.Cl | 4 | 1 | > 32 | 4 | 32 | > 32 | 4 | 1 | – |
| Cc1nc(Cl)c2c(c1O)C(=O)C1=C(O)[C@]3(O)C(=O)C(C(N)=O)=C(O)[C@@H](N(C)C)[C@@H]3C[C@@H]1C2.Cl | 8 | 2 | 8 | 8 | 8 | > 32 | 16 | 0.5 | – |
| CN(C)[C@@H]1C(O)=C(C(N)=O)C(=O)[C@@]2(O)C(O)=C3C(=O)c4c(O)c(-c5ccccc5)nc(Cl)c4C[C@H]3C[C@@H]12.Cl | 8 | 1 | > 32 | 2 | > 32 | > 32 | 1 | 8 | – |
| CCCNc1nc(N(C)C)c2c(c1O)C(=O)C1=C(O)[C@]3(O)C(=O)C(C(N)=O)=C(O)[C@@H](N(C)C)[C@@H]3C[C@@H]1C2.Cl.Cl | > 32 | – | 32 | > 32 | > 32 | > 32 | – | 8 | 3.4 |
| CNc1nc(Cl)c2c(c1O)C(=O)C1=C(O)[C@]3(O)C(=O)C(C(N)=O)=C(O)[C@@H](N(C)C)[C@@H]3C[C@@H]1C2.Cl.Cl.Cl | 4 | 0.016 | 0.125 | 1 | 0.5 | 32 | 2 | 0.016 | – |
| CC(C)Nc1nc(Cl)c2c(c1O)C(=O)C1=C(O)[C@]3(O)C(=O)C(C(N)=O)=C(O)[C@@H](N(C)C)[C@@H]3C[C@@H]1C2.Cl.Cl.Cl | 16 | 1 | 32 | 4 | 32 | > 32 | 2 | 2 | – |
| CC(C)CCNc1nc(Cl)c2c(c1O)C(=O)C1=C(O)[C@]3(O)C(=O)C(C(N)=O)=C(O)[C@@H](N(C)C)[C@@H]3C[C@@H]1C2.Cl.Cl.Cl | 32 | 0.25 | > 32 | 2 | > 32 | > 32 | 0.25 | 8 | – |
| COCCNc1nc(Cl)c2c(c1O)C(=O)C1=C(O)[C@]3(O)C(=O)C(C(N)=O)=C(O)[C@@H](N(C)C)[C@@H]3C[C@@H]1C2.Cl.Cl.Cl | 4 | 0.031 | 1 | 4 | 4 | 32 | 1 | 0.063 | – |
| Cc1ncc2c(c1O)C(=O)C1=C(O)[C@]3(O)C(=O)C(C(N)=O)=C(O)[C@@H](N(C)C)[C@@H]3C[C@@H]1C2.Cl.Cl | 16 | 4 | 8 | 32 | 8 | > 32 | 32 | 1 | – |
| CCCc1nc(N(C)C)c2c(c1O)C(=O)C1=C(O)[C@]3(O)C(=O)C(C(N)=O)=C(O)[C@@H](N(C)C)[C@@H]3C[C@@H]1C2.Cl.Cl | 2 | 1 | 16 | 2 | 16 | > 32 | 1 | 1 | – |
| CN(C)[C@@H]1C(O)=C(C(N)=O)C(=O)[C@@]2(O)C(O)=C3C(=O)c4c(O)cncc4C[C@H]3C[C@@H]12.Cl.Cl | 32 | 1 | 0.5 | 32 | 1 | > 32 | 16 | 0.25 | – |
| COc1ncc(O)c2c1C[C@H]1C[C@H]3[C@H](N(C)C)C(O)=C(C(N)=O)C(=O)[C@@]3(O)C(O)=C1C2=O.Cl.Cl | 16 | 0.125 | 0.25 | 8 | 1 | > 32 | 4 | 0.063 | – |
| CC(C)OCCNc1nc(Cl)c2c(c1O)C(=O)C1=C(O)[C@]3(O)C(=O)C(C(N)=O)=C(O)[C@@H](N(C)C)[C@@H]3C[C@@H]1C2.Cl.Cl.Cl | 4 | 0.5 | 8 | 2 | 16 | > 32 | 0.25 | 0.031 | – |
| CN(C)[C@@H]1C(O)=C(C(N)=O)C(=O)[C@@]2(O)C(O)=C3C(=O)c4c(O)cnc(-c5ccccc5)c4C[C@H]3C[C@@H]12.Cl.Cl | 4 | 0.063 | 0.5 | 32 | 2 | > 32 | 1 | 0.031 | – |
| CCNc1nc(Cl)c2c(c1O)C(=O)C1=C(O)[C@]3(O)C(=O)C(C(N)=O)=C(O)[C@@H](N(C)C)[C@@H]3C[C@@H]1C2.Cl.Cl.Cl | 4 | 0.031 | 0.5 | 1 | 2 | 16 | 0.5 | 0.031 | – |
| CC(C)CNc1nc(Cl)c2c(c1O)C(=O)C1=C(O)[C@]3(O)C(=O)C(C(N)=O)=C(O)[C@@H](N(C)C)[C@@H]3C[C@@H]1C2.Cl.Cl.Cl | 8 | 0.5 | 16 | 1 | > 32 | > 32 | 0.5 | 1 | – |
| CN(C)[C@@H]1C(O)=C(C(N)=O)C(=O)[C@@]2(O)C(O)=C3C(=O)c4c(cnc(-c5ccccc5)c4O)C[C@H]3C[C@@H]12.Cl.Cl | 8 | 4 | 16 | 8 | 32 | > 32 | 16 | 2 | – |
| Cc1ncc(O)c2c1C[C@H]1C[C@H]3[C@H](N(C)C)C(O)=C(C(N)=O)C(=O)[C@@]3(O)C(O)=C1C2=O.Cl.Cl | > 32 | 1 | 1 | 32 | 1 | > 32 | 0.5 | 0.25 | – |
| CCCNc1nc(Cl)c2c(c1O)C(=O)C1=C(O)[C@]3(O)C(=O)C(C(N)=O)=C(O)[C@@H](N(C)C)[C@@H]3C[C@@H]1C2.Cl.Cl.Cl | 4 | 0.063 | – | 1 | 8 | 16 | 0.5 | 0.25 | 5.3 |
| CN(C)c1ccc(O)c2c1C[C@H]1C[C@H]3[C@H](N(C)C)C(O)=C(C(N)=O)C(=O)[C@@]3(O)C(O)=C1C2=O [MINOCYCLINE] | 8 (≈ 17.5 µM) | 0.125 (≈ 0.273 µM) | 0.5 (≈ 1.09 µM) | 16 (≈ 35 µM) | – | 8 (≈ 17.5 µM) | 0.25 (≈ 0.546 µM) | < 0.016 | – |
| CN(C)c1cc(CNCC(C)(C)C)c(O)c2c1C[C@H]1C[C@H]3[C@H](N(C)C)C(O)=C(C(N)=O)C(=O)[C@@]3(O)C(O)=C1C2=O [OMADACYCLINE] | 0.125 (≈ 0.225 µM) | 0.5 (≈ 0.898 µM) | 2 (≈ 3.59 µM) | 2 (≈ 3.59 µM) | 2 (≈ 3.59 µM) | 16 (≈ 28.7 µM) | 0.25 (≈ 0.449 µM) | 0.031 (≈ 0.0557 µM) | – |
